ChEMBL document CHEMBL2311304, “Design, synthesis and in vitro and in vivo antitumor activities of novel bivalent β-carbolines” (Eur J Med Chem, 2013)

Tests used:
[1] = system: H22; test: Antitumor activity in mouse H22 liver cancer cells inoculated mouse assessed as tumor inhibition rate at one fifth of LD50 concentration once a day for consecutive 7 days by ip; type: functional; set-up: scale not given: the % may be the effect or the level left
How it was run: (§1)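 Each tumour line was first grown in mice for 7 days, then harvested. Viable cells (2 × 10^6 per mouse) were injected s.c. into the armpit. Dosing began 24 h later: i.p., about one fifth of LD50, daily for 7 days, 10 female mice per group. […] Body weight was recorded every 3 days. Tumours were excised and weighed on day 21 to give inhibition rate.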

[2] = system: B16; test: Antitumor activity in mouse B16 melanoma cell lines cells inoculated mouse assessed as tumor inhibition rate at one fifth of LD50 concentration once a day for consecutive 7 days by ip; type: functional; set-up: scale not given: the % may be the effect or the level left; how it was run: as §1
[3] = Antitumor activity in mouse Sarcoma 180 cells inoculated mouse assessed as tumor inhibition rate at one fifth of LD50 concentration once a day for consecutive 7 days by ip; type: functional; set-up: scale not given: the % may be the effect or the level left; how it was run: as §1
[4] = Antitumor activity in mouse Lewis lung cancer cells inoculated mouse assessed as tumor inhibition rate at one fifth of LD50 concentration once a day for consecutive 7 days by ip; type: functional, Cancer cell lines; set-up: scale not given: the % may be the effect or the level left; how it was run: as §1
[5] = system: CT26; test: Antitumor activity in mouse CT26 colon cancer cells inoculated mouse assessed as tumor inhibition rate at one fifth of LD50 concentration once a day for consecutive 7 days by ip; type: functional; set-up: scale not given: the % may be the effect or the level left; how it was run: as §1
[6] = system: Mus musculus; test: Toxicity in C57BL/6 mouse assessed as maximum weight loss at 50 mg/kg, ip; type: organism-based; set-up: dose 50 mg/kg, route intraperitoneal; conditions: in vivo
[7] = system: Mus musculus; test: Toxicity in C57BL/6 mouse assessed as maximum weight loss at 30 mg/kg, ip; type: organism-based; set-up: dose 30 mg/kg, route intraperitoneal; conditions: in vivo
How it was run: (§2)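 Tumor-bearing mice, 10 females per group, were inoculated s.c. in the armpit with 2 × 10^6 viable tumor cells. Compound was given i.p. once daily for 7 consecutive days, starting 24 h after inoculation. […] Body weight was recorded every 3 days until sacrifice on day 21.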

[8] = system: Mus musculus; test: Toxicity in C57BL/6 mouse assessed as liver damage at 1 to 500 mg/kg, ip for 14 days; type: organism-based; set-up: dose 1-500 mg/kg, route intraperitoneal; conditions: in vivo, 336 h
How it was run: (§3)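 Healthy C57BL/6 mice (9–12 weeks, 18–22 g) were fasted overnight with free access to water. Each received a single i.p. dose of 1.0–500 mg kg-1 in 0.5% CMC-Na, 10 mice per group (5 male, 5 female). Mice were watched continuously for 2 h, intermittently to 24 h, then occasionally to 14 days for tremor, twitch, jumping and supination. At day 14 they were killed and heart, liver and kidneys were examined macroscopically.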

[9] = system: Mus musculus; test: Toxicity in C57BL/6 mouse assessed as kidney damage at 1 to 500 mg/kg, ip for 14 days; type: organism-based; set-up: dose 1-500 mg/kg, route intraperitoneal; conditions: in vivo, 336 h; how it was run: as §3
[10] = system: Mus musculus; test: Toxicity in C57BL/6 mouse assessed as heart damage at 1 to 500 mg/kg, ip for 14 days; type: organism-based; set-up: dose 1-500 mg/kg, route intraperitoneal; conditions: in vivo, 336 h; how it was run: as §3
[11] = system: Mus musculus; test: Neurotoxicity in C57BL/6 mouse at 1 to 500 mg/kg, ip for 14 days; type: toxicity, organism-based; set-up: dose 1-500 mg/kg, route intraperitoneal; conditions: in vivo, 336 h; how it was run: as §3
[12] = system: SK-OV-3; test: Cytotoxicity against human ovary adenocarcinoma SKOV3 cells assessed as reduction in optical density by MTT assay; type: functional, cell-based; conditions: SK-OV-3, Female gonad
How it was run: (§4)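 Cells were cultured in RPMI-1640 with 10% (v/v) fetal calf serum, 100 µg ml-1 penicillin and 100 µg ml-1 streptomycin at 37 °C in humidified 5% CO2. Compounds were dissolved in DMSO, with final DMSO at 2% (v/v) or lower. MTT staining was used, with three replicate wells per point. IC50 is the concentration giving a 50% drop in optical density versus untreated cells.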

[13] = system: KB; test: Cytotoxicity against human epidermoid carcinoma of the nasopharynx KB cells assessed as reduction in optical density by MTT assay; type: functional, cell-based; how it was run: as §4
[14] = system: 769-P; test: Cytotoxicity against human renal carcinoma 769-P cells assessed as reduction in optical density by MTT assay; type: functional, cell-based; how it was run: as §4
[15] = system: A-375; test: Cytotoxicity against human malignant melanoma A375 cells assessed as reduction in optical density by MTT assay; type: functional, cell-based; how it was run: as §4
[16] = system: BGC-823; test: Cytotoxicity against human gastric carcinoma BGC823 cells assessed as reduction in optical density by MTT assay; type: functional, cell-based; how it was run: as §4
[17] = system: Mus musculus; test: Toxicity in C57BL/6 mouse assessed as maximum weight loss at 7.5 mg/kg, ip; type: organism-based; set-up: dose 7.5 mg/kg, route intraperitoneal; conditions: in vivo
[18] = system: Mus musculus; test: Toxicity in C57BL/6 mouse assessed as maximum weight loss at 40 mg/kg, ip; type: organism-based; set-up: dose 40 mg/kg, route intraperitoneal; conditions: in vivo; how it was run: as §2
[19] = Acute toxicity in ip treated C57BL/6 mouse for 14 days; type: organism-based; conditions: in vivo
How it was run: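 C57BL/6 mice (9–12 weeks, 18–22 g) were fasted overnight with free water. They received single i.p. doses of 1.0–500 mg kg-1 in 0.5% CMC-Na, 10 mice per group (5 male, 5 female). Mice were watched continuously for 2 h, then intermittently to 24 h, then occasionally to 14 days. Heart, liver and kidneys were checked macroscopically. LD50 was derived graphically.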

[20] = system: Mus musculus; test: Toxicity in C57BL/6 mouse assessed as maximum weight loss at 10 mg/kg, ip; type: organism-based; set-up: dose 10 mg/kg, route intraperitoneal; conditions: in vivo

SMILES: O=P1(N(CCCl)CCCl)NCCCO1 (centres undefined) [CYCLOPHOSPHAMIDE ANHYDROUS]
- Activity [1]: 83.8%
- Activity [2]: 86.5%
- Activity [3]: 85.6%
- Activity [4]: 97.8%
- Activity [5]: 97.2%
- Activity [6]: 7.7%

SMILES: c1ccc2c(c1)c1ccncc1n2CCCCCn1c2ccccc2c2ccncc21
- Activity [1]: 40.4%
- Activity [2]: 26.1%
- Activity [3]: 43.8%
- Activity [4]: 42.5%
- Activity [5]: 48.6%
- Activity [7]: 10%
- Activity [8]: Non-toxic
- Activity [9]: Non-toxic
- Activity [10]: Non-toxic
- Activity [11]: Non-toxic
- IC50 [12]: > 200 µM
- IC50 [13]: > 200 µM
- IC50 [14]: 15.3 µM
- IC50 [15]: 10.2 µM
- IC50 [16]: 23.5 µM

SMILES: COc1ccc2c(c1)[nH]c1c(C)nccc12 [HARMINE]
- Activity [3]: 15.3%
- Activity [4]: 34.1%
- Activity [17]: 8.5%
- Activity [11]: Toxic
- IC50 [12]: 74.6 µM
- IC50 [13]: 57.8 µM
- IC50 [14]: 48.9 µM
- IC50 [15]: 72.5 µM
- IC50 [16]: 63.2 µM

SMILES: c1cncc(-c2nccc3c4ccccc4n(CCCCCCn4c5ccccc5c5ccnc(-c6cccnc6)c54)c23)c1
- Activity [1]: 35%
- Activity [2]: 24.3%
- Activity [3]: 40.5%
- Activity [4]: 43.2%
- Activity [5]: 50.6%
- Activity [6]: 11.9%
- Activity [8]: Non-toxic
- Activity [9]: Non-toxic
- Activity [10]: Non-toxic
- Activity [11]: Non-toxic
- IC50 [12]: 14.9 µM
- IC50 [13]: 13.3 µM
- IC50 [14]: > 200 µM
- IC50 [15]: 5.3 µM
- IC50 [16]: 14.1 µM

SMILES: Cc1nccc2c3ccccc3n(CCCCn3c4ccccc4c4ccnc(C)c43)c12
- Activity [1]: 42.3%
- Activity [2]: 29.9%
- Activity [3]: 56.2%
- Activity [4]: 40.4%
- Activity [5]: 50.8%
- Activity [18]: 21.5%
- Activity [8]: Non-toxic
- Activity [9]: Non-toxic
- Activity [10]: Non-toxic
- Activity [11]: Non-toxic
- IC50 [12]: 4.8 µM
- IC50 [13]: 6.4 µM
- IC50 [14]: 6.5 µM
- IC50 [15]: 13.1 µM
- IC50 [16]: 22.3 µM

SMILES: COc1cc(-c2nccc3c4ccccc4n(CCCCCCn4c5ccccc5c5ccnc(-c6cc(OC)c(OC)c(OC)c6)c54)c23)cc(OC)c1OC
- Activity [4]: 43.3%
- Activity [5]: 45.8%
- Activity [18]: 7.2%
- Activity [8]: Non-toxic
- Activity [9]: Non-toxic
- Activity [10]: Non-toxic
- Activity [11]: Non-toxic
- LD50 at 336 h [19]: 200 mg/kg
- IC50 [12]: > 200 µM
- IC50 [13]: > 200 µM
- IC50 [14]: 16.8 µM
- IC50 [15]: 5.9 µM
- IC50 [16]: > 200 µM

SMILES: CCOC(=O)c1cc2c(cn1)[nH]c1ccccc12
- Activity [3]: 35.2%
- Activity [20]: 11.8%
- Activity [11]: Non-toxic
- LD50 at 336 h [19]: 32.6 mg/kg
- IC50 [12]: 92.6 µM
- IC50 [13]: > 200 µM
- IC50 [14]: 175 µM
- IC50 [15]: > 200 µM
- IC50 [16]: > 200 µM

SMILES: COc1ccc2c3ccnc(C)c3n(CCCCn3c4cc(OC)ccc4c4ccnc(C)c43)c2c1
- Activity [4]: 38.1%
- Activity [5]: 45.5%
- Activity [20]: 7.7%
- Activity [8]: Non-toxic
- Activity [9]: Non-toxic
- Activity [10]: Non-toxic
- Activity [11]: Non-toxic
- IC50 [12]: 7.1 µM
- IC50 [13]: 2.8 µM
- IC50 [14]: 65.6 µM
- IC50 [15]: 6.2 µM
- IC50 [16]: 75.7 µM

SMILES: c1ccc2c(c1)c1ccncc1n2CCCCCCn1c2ccccc2c2ccncc21
- Activity [1]: 31.2%
- Activity [2]: 24.8%
- Activity [4]: 37.7%
- Activity [5]: 32.4%
- Activity [18]: 15%
- Activity [8]: Non-toxic
- Activity [9]: Non-toxic
- Activity [10]: Non-toxic
- Activity [11]: Non-toxic
- LD50 at 336 h [19]: 200 mg/kg
- IC50 [12]: 38.9 µM
- IC50 [13]: 13.9 µM
- IC50 [14]: 12.8 µM
- IC50 [15]: 10.8 µM
- IC50 [16]: 13.8 µM
